According to ChEMBL document CHEMBL1156597, “Structure-activity relationship of kahalalide F synthetic analogues” (J Med Chem, 2008):

Key:
[1] = test system: DU-145; assay: Cytotoxicity against human DU145 cells after 48 hrs by SRB assay; format: functional, cell-based; conditions: Homo sapiens, DU-145, 48 h; for CC50: read-out: LC50 (the source's name)
In short: (§1)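 Cells grown in RPMI 1640 with 10% FBS and penicillin/streptomycin at 37 °C and 5% CO₂, trypsinized, then seeded at 5 × 10³/well. After 18 h drug-free attachment, samples in DMSO/EtOH/PBS (0.5:0.5:99) were added for 48 h continuous exposure. Cells were fixed with cold TCA (1 h, 4 °C) and stained with SRB (10 min). Tris-solubilized stain read at 490 nm. Triplicate wells, mean ± SD; GI₅₀ derived.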

[2] = Cytotoxicity against human IGROV cells after 48 hrs by SRB assay; format: functional; conditions: for CC50: read-out: LC50 (the source's name); in short: as §1
[3] = Cytotoxicity against human IGROV-ET cells after 48 hrs by SRB assay; format: functional; conditions: for CC50: read-out: LC50 (the source's name); in short: as §1
[4] = test system: SK-BR-3; assay: Cytotoxicity against human SKBR3 cells after 48 hrs by SRB assay; format: functional; conditions: SK-BR-3, 48 h; for CC50: read-out: LC50 (the source's name); in short: as §1
[5] = test system: SK-MEL-28; assay: Cytotoxicity against human SK-MEL-28 cells after 48 hrs by SRB assay; format: functional, cell-based; conditions: Homo sapiens, SK-MEL-28, 48 h; for GI50: read-out: GI50; for CC50: read-out: LC50 (the source's name); in short: as §1
[6] = test system: A549; assay: Cytotoxicity against human A549 cells after 48 hrs by SRB assay; format: functional, cell-based; conditions: Homo sapiens, A549, 48 h; for GI50: read-out: GI50; in short: as §1
[7] = test system: K562; assay: Cytotoxicity against human K562 cells after 48 hrs by SRB assay; format: functional; conditions: K562, 48 h; for CC50: read-out: LC50 (the source's name); in short: as §1
[8] = test system: PANC-1; assay: Cytotoxicity against human PANC1 cells after 48 hrs by SRB assay; format: functional; conditions: PANC-1, 48 h; for CC50: read-out: LC50 (the source's name); in short: as §1
[9] = test system: HT-29; assay: Cytotoxicity against human HT29 cells after 48 hrs by SRB assay; format: functional, cell-based; conditions: Homo sapiens, HT-29, 48 h; for CC50: read-out: LC50 (the source's name); in short: as §1
[10] = test system: LoVo; assay: Cytotoxicity against human LoVo cells after 48 hrs by SRB assay; format: functional; conditions: for CC50: read-out: LC50 (the source's name)
[11] = test system: LoVo; assay: Cytotoxicity against human doxorubicin resistant LoVo cells after 48 hrs by SRB assay; format: functional; conditions: for CC50: read-out: LC50 (the source's name); in short: as §1
[12] = test system: HeLa; assay: Cytotoxicity against human HeLa cells after 48 hrs by SRB assay; format: functional; conditions: for CC50: read-out: LC50 (the source's name); in short: as §1
[13] = Cytotoxicity against human HeLa-APL cells after 48 hrs by SRB assay; format: functional; in short: as §1

| SMILES | GI50 ([1]; read-out: GI50) | CC50 [1] | CC50 [2] | GI50 ([3]; read-out: GI50) | CC50 [3] | CC50 [5] | LC50 [6] | CC50 [7] | GI50 [8] | TGI [8] | CC50 [8] | GI50 [9] | TGI [9] | CC50 [9] | GI50 [10] | TGI [10] | CC50 [10] | CC50 [11] | CC50 [12] | LC50 (concentration giving 50% net cell kill) [13] | further results |
| --- | --- | --- | --- | --- | --- | --- | --- | --- | --- | --- | --- | --- | --- | --- | --- | --- | --- | --- | --- | --- | --- |
| C/C=C1\NC(=O)[C@H](Cc2ccccc2)NC(=O)[C@@H](C(C)C)NC(=O)[C@@H]([C@H](C)CC)NC(=O)[C@H](NC(=O)[C@H](NC(=O)[C@H](CCCN)NC(=O)[C@H]2CCCN2C(=O)[C@H](NC(=O)[C@@H](NC(=O)[C@H](CCC(N)=O)NC(=O)[C@H](NC(=O)CCCC(C)C)C(C)C)C(C)C)C(C)C)[C@H](C)CC)[C@H](C)OC(=O)[C@H](C(C)C)NC1=O | 913 nM | 913 nM | 456 nM | 477 nM | 561 nM | 1170 nM | 1140 nM | 1.9 µM | 1740 nM | 1.74 µM | 1740 nM | 0.448 µM | 0.455 µM | 0.436 µM | 0.258 µM | 0.325 µM | 0.357 µM | 0.348 µM | 946 nM | 955 nM | GI50 [1]: 913 nM; GI50 [2]: 406 nM; GI50 ([2]; read-out: GI50): 357 nM; GI50 [3]: 575 nM; TGI [4]: 173 nM; GI50 ([4]; read-out: GI50): 151 nM; CC50 [4]: 300 nM; TGI [5]: 1170 nM; GI50 [5]: 1170 nM; TGI [6]: 1140 nM; GI50 [6]: 1140 nM; GI50 [7]: 1900 nM; TGI [7]: 1900 nM |
| C/C=C1\NC(=O)[C@H](Cc2ccccc2)NC(=O)[C@@H](C(C)C)NC(=O)[C@@H]([C@H](C)CC)NC(=O)[C@H](NC(=O)[C@H](NC(=O)[C@H](CCCN)NC(=O)[C@H]2CCCN2C(=O)[C@H](NC(=O)[C@@H](NC(=O)[C@@H](NC(=O)CNC(=O)CCCC(C)C)[C@@H](C)O)C(C)C)C(C)C)[C@H](C)CC)[C@H](C)OC(=O)[C@H](C(C)C)NC1=O | – | 1750 nM | 1430 nM | – | 1200 nM | 2040 nM | 1890 nM | 4.39 µM | 499 nM | 1.25 µM | 2110 nM | 10.9 µM | 9.54 µM | 5.41 µM | 8.76 µM | 8.9 µM | 5.18 µM | 5.2 µM | 1650 nM | 1890 nM | GI50 [7]: 3850 nM; TGI [7]: 11400 nM; GI50 [11]: 11.1 µM; TGI [11]: 9.1 µM; GI50 [12]: 672 nM; TGI [12]: 1320 nM |
| CC[C@@H]1NC(=O)[C@H](Cc2ccccc2)NC(=O)[C@@H](C(C)C)NC(=O)[C@@H]([C@H](C)CC)NC(=O)[C@H](NC(=O)[C@H](NC(=O)[C@H](CCCN)NC(=O)[C@H]2CCCN2C(=O)[C@H](NC(=O)[C@@H](NC(=O)[C@@H](NC(=O)[C@H](NC(=O)CCCC(C)C)C(C)C)[C@@H](C)O)C(C)C)C(C)C)[C@H](C)CC)[C@H](C)OC(=O)[C@H](C(C)C)NC1=O | 3050 nM | 1700 nM | 1390 nM | 1640 nM | 1170 nM | 1980 nM | 1830 nM | 4.26 µM | 3090 nM | 4.98 µM | 2830 nM | 7.35 µM | 9.27 µM | 5.25 µM | 3.03 µM | 3.86 µM | 4.93 µM | 2.93 µM | 1600 nM | 1840 nM | TGI [1]: 3.07 µM; TGI [2]: 2220 nM; GI50 ([2]; read-out: GI50): 2810 nM; TGI [3]: 1430 nM; TGI [5]: 3830 nM; GI50 [5]: 4480 nM; GI50 [11]: 2.72 µM; TGI [11]: 2.82 µM |
| C/C=C1\NC(=O)[C@H](Cc2ccccc2)NC(=O)[C@H](C(C)C)NC(=O)[C@@H]([C@H](C)CC)NC(=O)[C@H](NC(=O)[C@H](NC(=O)[C@H](CCCN)NC(=O)[C@H]2CCCN2C(=O)[C@H](NC(=O)[C@@H](NC(=O)[C@@H](NC(=O)[C@H](NC(=O)CCCC(C)C)C(C)C)[C@@H](C)O)C(C)C)C(C)C)[C@H](C)CC)[C@H](C)OC(=O)[C@H](C(C)C)NC1=O | – | 1700 nM | 1390 nM | 1220 nM | 1170 nM | 1990 nM | 1830 nM | 4.27 µM | 1680 nM | 4.98 µM | 2830 nM | – | – | 5.26 µM | 5.49 µM | 8.66 µM | 5.04 µM | 5.06 µM | 1610 nM | 1840 nM | TGI [3]: 2860 nM |
| C/C=C1\NC(=O)[C@H](Cc2ccccc2)NC(=O)[C@@H](C(C)C)NC(=O)[C@@H]([C@H](C)CC)NC(=O)[C@H](NC(=O)[C@H](NC(=O)[C@H](CCCNC(=O)C[C@](OC)(c2ccccc2)C(F)(F)F)NC(=O)[C@H]2CCCN2C(=O)[C@H](NC(=O)[C@@H](NC(=O)[C@@H](NC(=O)[C@H](NC(=O)CCCC(C)C)C(C)C)[C@@H](C)O)C(C)C)C(C)C)[C@H](C)CC)[C@H](C)OC(=O)[C@H](C(C)C)NC1=O | 886 nM | 812 nM | 442 nM | 344 nM | 479 nM | 1040 nM | 1010 nM | 1.69 µM | 1550 nM | 1.55 µM | 1550 nM | 0.148 µM | 0.147 µM | 0.311 µM | 0.0927 µM | 0.0914 µM | 0.0909 µM | 0.119 µM | 842 nM | 850 nM | GI50 [1]: 812 nM; GI50 [2]: 313 nM; GI50 ([2]; read-out: GI50): 245 nM; GI50 [3]: 397 nM; GI50 [4]: 95.8 nM; GI50 ([4]; read-out: GI50): 91.8 nM; CC50 [4]: 158 nM; TGI [5]: 1040 nM; GI50 [5]: 1040 nM; TGI [6]: 1010 nM; GI50 [6]: 1010 nM; GI50 [7]: 1110 nM; TGI [7]: 1690 nM; GI50 [12]: 537 nM; TGI [12]: 842 nM; GI50 [13]: 554 nM; TGI [13]: 615 nM |
| C/C=C1\NC(=O)[C@H](Cc2ccccc2)NC(=O)[C@@H](C(C)C)NC(=O)[C@@H]([C@H](C)CC)NC(=O)[C@H](NC(=O)[C@H](NC(=O)[C@H](CCCN)NC(=O)[C@H]2CCCN2C(=O)[C@H](NC(=O)[C@@H](NC(=O)[C@@H](NC(=O)[C@H](N)C(C)C)[C@@H](C)O)C(C)C)C(C)C)[C@H](C)CC)[C@H](C)OC(=O)[C@H](C(C)C)NC1=O | – | 1840 nM | 1500 nM | 4010 nM | 1260 nM | 4140 nM | 1980 nM | 4.61 µM | 5490 nM | 5.39 µM | 3060 nM | – | – | 5.68 µM | 9.46 µM | 9.36 µM | 5.45 µM | 5.47 µM | 1740 nM | 1990 nM | TGI [3]: 3100 nM |
